From ChEMBL document CHEMBL1765038, “Cytotoxic and anti-inflammatory cembranoids from the Vietnamese soft coral Lobophytum laevigatum” (Bioorg Med Chem, 2011)
The source made the active and inactive calls. The rule behind the calls is not given here.

Key:
[1] = tested on: HL-60; assay: Cytotoxicity against human HL60 cells by MTT assay; format: functional, cell-based
Method in brief: (§1)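 MTT colorimetric assay on human cancer cell lines (leukemia HL-60, lung A549, colon HCT-116, breast MCF-7) obtained from the Korea Cell Line Bank; values reported as IC50.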

[2] = tested on: HCT-116; assay: Cytotoxicity against human HCT116 cells by MTT assay; format: functional, cell-based; method in brief: as §1
[3] = tested on: A549; assay: Cytotoxicity against human A549 cells by MTT assay; format: functional, cell-based; method in brief: as §1
[4] = tested on: MCF7; assay: Cytotoxicity against human MCF7 cells by MTT assay; format: functional, cell-based; method in brief: as §1
[5] = Inhibition of TNF-alpha-induced NF-kappaB transcriptional activity in human HepG2 cells pretreated for 1 hr by luciferase reporter gene assay; format: cell-based
Method in brief: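 Hep-G2 cells seeded at 2 × 10^5 per well, grown 24 h, then transfected (Lipofectamine LTX) with a firefly luciferase reporter under a minimal CMV promoter with tandem NF-κB response elements. Cells pretreated 1 h with vehicle (DMSO) or compound (0.1, 1, 10 µM), then 10 ng/mL TNFα for 1 h. Lysates read for luminescence. Unstimulated cells as negative control, PDTC 10 µM as positive control. Mean ± SD, n = 6; IC50 derived.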

[6] = tested on: HepG2; assay: Inhibition of NF-kappaB-induced COX2 mRNA expression in TNF-alpha-stimulated human HepG2 cells at 1 to 9 uM pretreated for 1 hr by RT-PCR; format: cell-based
Method in brief: (§2)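 Hep-G2 cells pretreated with or without compound for 1 h, then exposed to 10 ng/mL TNFα for 6 h. Total mRNA isolated from cell pellets. COX-2 and iNOS transcripts quantified by RT-PCR, with primer specificity checked by gel electrophoresis and melting-curve analysis.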

[7] = tested on: HepG2; assay: Inhibition of NF-kappaB-induced iNOS mRNA expression in TNF-alpha-stimulated human HepG2 cells at 1 to 9 uM pretreated for 1 hr by RT-PCR; format: cell-based; method in brief: as §2
[8] = tested on: HepG2; assay: Cytotoxicity against human HepG2 cells at 0.1 to 10 uM; format: cell-based; conditions: hepg2, 10 µM
Method in brief: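 Hep-G2 viability measured by MTT assay at the concentrations used in the NF-κB reporter and mRNA experiments.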

Row | IC50 [5] [µM] | Compound | IC50 [1] [µM] | IC50 [2] [µM] | Activity [1] | Activity [3] | Activity [2] | Activity [4] | inhibition [6] | inhibition [7] | Activity [8] | IC50 [3] [µM] | IC50 [4] [µM]
1 |  | O=C1c2c(O)ccc(O)c2C(=O)c2c(NCCNCCO)ccc(NCCNCCO)c21 [MITOXANTRONE] | 7.9 | 7.2 |  |  |  |  |  |  |  |  | 
2 |  | CC1=C2CC/C(C)=C/CC[C@@]3(C)O[C@H]3CC[C@](C)(O)/C=C/2OC1=O |  |  | inactive | inactive | inactive | inactive |  |  |  |  | 
3 | 9.7 | C=C1CO[C@H]2/C=C(\C)CC[C@@H]3O[C@]3(C)CC/C=C(\C)CC[C@@]12O [LAEVIGATOL B] |  |  | inactive | inactive | inactive | inactive | Dose-dependent effect | Dose-dependent effect | Non-toxic |  | 
4 | 6.7 | COC(=O)[C@@]12CC(=O)[C@@H](C(C)C)CC(=O)[C@@H](C)CCC[C@@H](C)CC(=O)[C@@H]1CC(C)=C1[C@@H]3C[C@@](C)(O)[C@H](CC[C@@H](C)C(=O)CC/C(C)=C/[C@H]12)O3 [METHYL TORTUOATE B] | 25.8 | 19.7 |  |  |  |  | Dose-dependent effect | Dose-dependent effect | Non-toxic | 24.4 | > 40
5 |  | COC(=O)[C@]12CC(=O)[C@H](C(C)C)CC(=O)[C@H](C)CCC[C@H](C)CC(=O)[C@H]1CC(C)=C1C[C@H](OC(C)=O)[C@](C)(O)[C@H]3CC[C@@](C)(O)[C@H](CC/C(C)=C/[C@@H]12)O3 [NYALOLIDE] | 28.1 | 17.5 |  |  |  |  |  |  |  | 28.7 | 35.5
6 | 9.4 | C/C1=C\[C@@H]2O[C@@H](O)[C@@]3(C)O[C@@]23CC/C(C)=C/CC[C@@]2(C)O[C@H]2CC1 [LAEVIGATOL A] |  |  | inactive | inactive | inactive | inactive | Dose-dependent effect | Dose-dependent effect | Non-toxic |  | 
7 |  | C/C1=C/[C@]2(O)OC[C@@]3(C)O[C@]32CC[C@](C)(O)/C=C/C[C@@](C)(O)[C@@H](O)CC1 |  |  | inactive | inactive | inactive | inactive |  |  |  |  | 
8 |  | C/C1=C\[C@]2(O)OC[C@@]3(C)O[C@]32CC[C@](C)(O)/C=C/C[C@@]2(C)O[C@H]2CC1 |  |  | inactive | inactive | inactive | inactive |  |  |  |  | 
9 |  | COC(=O)/C1=C\C=C(\C(C)C)CCC2=CCC[C@](C)(OC2=O)[C@@H](OC(C)=O)CC1 [EMBLIDE] | 38.8 | > 40 |  |  |  |  |  |  |  | > 40 | > 40
10 |  | CC1=C2CC/C(C)=C/CC[C@]3(C)O[C@H]3CC/C(C)=C/[C@@H]2OC1=O [SARCOPHINE] | 34.7 | > 40 |  |  |  |  |  |  |  | > 40 | > 40
11 | 6.9 | COC(=O)[C@@]12CC(=O)[C@@H](C(C)C)CC(=O)[C@@H](C)CCC[C@@H](C)CC(=O)C1CC(C)=C1C2/C=C(\C)CCC2OC(CC[C@]2(C)OC(C)=O)[C@](C)(O)C[C@H]1O (stereo partly drawn) [XIMAOLIDE F] | 9 | 16.4 |  |  |  |  | Dose-dependent effect | Dose-dependent effect | Non-toxic | 28.4 | > 40
